Laboratory results reported in ChEMBL document CHEMBL4390665, “New 4-phenylcoumarin derivatives as potent 3C protease inhibitors: Design, synthesis, anti-HAV effect and molecular modeling” (Eur J Med Chem, 2019).
In brackets after ≈: the same amount, converted by molar mass.

What was measured:
Hepatovirus A [1] = test: Antiviral activity against Hepatitis A virus infected in rhesus monkey FRhK4 cells assessed as reduction in virus-induced cytopathic effect incubated for 72 hrs by MTT assay; assay type: functional, organism-based; details: FRhK-4, 72 h
Method in brief: (§1)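 Virucidal format: HAV (10^6 […] TCID50/0.1 ml) was mixed with an equal volume of non-toxic compound concentrations for 1 h at 37 °C. The mixture was added to FRhK-4 monolayers for 1 h, then replaced with medium for 72 h. MTT OD540 was read in triplicate with virus and cell controls to give IC50. TI = CC50/IC50.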

[2] = Cytotoxicity against rhesus monkey FRhK4 cells assessed as reduction in cell viability incubated for 48 hrs by MTT assay; assay type: cell-based, Macaca mulatta
Method in brief: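 FRhK-4 cells (DMEM, 10% FBS) were seeded at 5 X 10^3 cells/well and grown 24 h. They were exposed to compound at 7.8–1000 µg/mL for 48 h at 37 °C in 5% CO2. MTT (5 mg/mL) was added for 4 h, then DMSO for 30 min, and OD540 read. CC50 was derived from the mean of three ODs versus untreated cells.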

Hepatovirus A [3] = test: Antiviral activity against Hepatitis A virus infected in rhesus monkey FRhK4 cells assessed as inhibition in viral adsorption using cells pre-incubated with compound for 24 hrs before viral infection for 1 hr by MTT assay; assay type: functional, organism-based; details: FRhK-4
Method in brief: (§2)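 FRhK-4 monolayers in 24-well plates were exposed to non-toxic compound concentrations for 24 h at 37 °C in 5% CO2. Compound was then removed and HAV added for 1 h, after which the inoculum was replaced with medium for 72 h. MTT OD540 was read in triplicate alongside virus-infected and cell-only controls to give IC50. TI = CC50/IC50.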

Hepatovirus A [4] = test: Antiviral activity against Hepatitis A virus infected in rhesus monkey FRhK4 cells assessed as inhibition in viral replication using cells pre-infected with virus before compound exposure for 72 hrs by MTT assay; assay type: functional, organism-based; details: FRhK-4, 72 h
Method in brief: (§3)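 FRhK-4 monolayers were infected with HAV for 1 h. Unbound virus was removed and replaced with medium containing non-toxic compound concentrations, then incubated 72 h at 37 °C in 5% CO2. MTT OD540 was read in triplicate alongside virus-infected and cell-only controls to give IC50. TI = CC50/IC50.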

[5] = Therapeutic index, ratio of CC50 of rhesus monkey FRhK cells to IC50 of antiviral activity against Hepatitis A virus infected in rhesus monkey FRhK4 cells; assay type: toxicity, cell-based; details: read-out: Ratio CC50/IC50; method in brief: as §1
[6] = Therapeutic index, ratio of CC50 of rhesus monkey FRhK cells to IC50 of antiviral activity against Hepatitis A virus infected in rhesus monkey FRhK4 cells assessed as inhibition in viral adsorption using cells pre-incubated with compound for 24 hrs before viral infection for 1 hr by MTT assay; assay type: toxicity, cell-based; details: read-out: Ratio CC50/IC50; method in brief: as §2
[7] = Therapeutic index, ratio of CC50 of rhesus monkey FRhK cells to IC50 for antiviral activity against Hepatitis A virus infected in rhesus monkey FRhK4 cells assessed as inhibition in viral replication using cells pre-infected with virus before compound exposure for 72 hrs by MTT assay; assay type: toxicity, cell-based; details: read-out: Ratio CC50/IC50; method in brief: as §3
[8] = Inhibition of HAV 3C expressed in Escherichia coli BL21(DE3) pLysS using Dabcyl-GLRTQSND (edans) G as substrate preincubated for 3 mins before enzyme addition by fluorescence method; parameters: species or system Hepatovirus A
[9] = Inhibition of HAV 3C expressed in Escherichia coli BL21(DE3) pLysS using Dabcyl-GLRTQSND (edans) G as substrate preincubated for 3 mins before enzyme addition by fluorescence method based Cheng and Prusoff equation analysis; parameters: species or system Hepatovirus A
[10] = Inhibition of HRV 3C using chromogenic peptide substrate pre-incubated for 15 mins before substrate addition and measured after 1 to 2 hrs by colorimetric method
Method in brief: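 HRV 3C protease was assayed with a commercial screening kit, with reagents equilibrated to room temperature. Enzyme was incubated with compound for 15 min at room temperature, with enzyme and solvent controls. Substrate was then added and absorbance at 405 nm read in kinetic mode for 1–2 h at 37 °C.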

[11] = Binding affinity to Hepatitis A virus Protease 3C; parameters: species or system Hepatovirus A

IC50 [8] [µM]	IC50 [10] [µM]	Structure (SMILES)	IC50 (Hepatovirus A [1]) [µg/mL]	CC50 at 48 h [2] [µg/mL]	IC50 (Hepatovirus A [3]) [µg/mL]	IC50 (Hepatovirus A [4]) [µg/mL]	selectivity ratio [5]	selectivity ratio at 1 h [6]	selectivity ratio at 72 h [7]	Ki [9] [µM]	pKd [11]
		O=c1cc(-c2ccccc2)c2ccc(O)cc2o1	4.8 (≈ 20.1 µM)	340 (≈ 1430 µM)	1130 (≈ 4760 µM)	42.5 (≈ 178 µM)	70.8	0.3	8		
		NNC(=O)COc1ccc2c(-c3ccccc3)cc(=O)oc2c1	3920 (≈ 12600 µM)	785 (≈ 2530 µM)	112 (≈ 361 µM)	1120 (≈ 3610 µM)	0.2	7	0.7		
		CCn1c(COc2ccc3c(-c4ccccc4)cc(=O)oc3c2)n[nH]c1=S	12.9 (≈ 34 µM)	597 (≈ 1570 µM)	49.7 (≈ 131 µM)	82.7 (≈ 218 µM)	46	12	7		
		CCn1c(COc2ccc3c(-c4ccccc4)cc(=O)oc3c2)nnc1SCCN1CCOCC1	47 (≈ 95.4 µM)	942 (≈ 1910 µM)	1180 (≈ 2390 µM)	13.4 (≈ 27.2 µM)	20	0.8	70		
		C/C(=N\NC(=O)COc1ccc2c(-c3ccccc3)cc(=O)oc2c1)c1ccccc1	110 (≈ 265 µM)	438 (≈ 1060 µM)	219 (≈ 531 µM)	730 (≈ 1770 µM)	4	2	0.6		
		Cc1cc(C)n(C(=O)COc2ccc3c(-c4ccccc4)cc(=O)oc3c2)n1	37.6 (≈ 100 µM)	753 (≈ 2010 µM)	83.6 (≈ 223 µM)	44.3 (≈ 118 µM)	20	9	17		
		CNc1nnc(COc2ccc3c(-c4ccccc4)cc(=O)oc3c2)s1	2180 (≈ 5950 µM)	435 (≈ 1190 µM)	544 (≈ 1490 µM)	145 (≈ 397 µM)	0.2	0.8	3		
7.19	6.3	C/C(=N\NC(=O)COc1ccc2c(-c3ccccc3)cc(=O)oc2c1)c1ccc(Br)cc1	1880 (≈ 3830 µM)	752 (≈ 1530 µM)	8.5 (≈ 17.3 µM)	62.6 (≈ 127 µM)	0.4	88	12	0.217	5.53
		Cn1c(COc2ccc3c(-c4ccccc4)cc(=O)oc3c2)n[nH]c1=S	11.3 (≈ 30.9 µM)	648 (≈ 1770 µM)	1300 (≈ 3550 µM)	13.5 (≈ 36.9 µM)	57	0.5	48		
		CCOC(=O)COc1ccc2c(-c3ccccc3)cc(=O)oc2c1	1290 (≈ 3960 µM)	900 (≈ 2770 µM)	180 (≈ 555 µM)	25.7 (≈ 79.2 µM)	0.7	5	35		
		CNC(=S)NNC(=O)COc1ccc2c(-c3ccccc3)cc(=O)oc2c1	238 (≈ 620 µM)	951 (≈ 2480 µM)	11.9 (≈ 31 µM)	63.4 (≈ 165 µM)	4	80	15		
		O=C(COc1ccc2c(-c3ccccc3)cc(=O)oc2c1)N/N=C1/C(=O)Nc2ccccc21	80.5 (≈ 183 µM)	483 (≈ 1100 µM)	242 (≈ 550 µM)	121 (≈ 275 µM)	6	2	4		
		CN(C)CCSc1nnc(COc2ccc3c(-c4ccccc4)cc(=O)oc3c2)o1	44.8 (≈ 106 µM)	897 (≈ 2120 µM)	112 (≈ 264 µM)	35.8 (≈ 84.5 µM)	20	8	25		
		O=C(COc1ccc2c(-c3ccccc3)cc(=O)oc2c1)N/N=C1/C(=O)Nc2ccc(Br)cc21	13 (≈ 25.1 µM)	951 (≈ 1830 µM)	21.6 (≈ 41.7 µM)	18.3 (≈ 35.3 µM)	73	44	52		
		O=c1cc(-c2ccccc2)c2ccc(OCc3n[nH]c(=S)o3)cc2o1	4.7 (≈ 13.3 µM)	367 (≈ 1040 µM)	184 (≈ 521 µM)	7.34 (≈ 20.8 µM)	78	2	50		
		Nn1c(S)nnc1COc1ccc2c(-c3ccccc3)cc(=O)oc2c1	216 (≈ 590 µM)	648 (≈ 1770 µM)	3240 (≈ 8840 µM)	72 (≈ 197 µM)	3	0.2	9		
		O=C(COc1ccc2c(-c3ccccc3)cc(=O)oc2c1)NN1C(=O)c2ccccc2C1=O	106 (≈ 240 µM)	951 (≈ 2160 µM)	13 (≈ 29.5 µM)	1360 (≈ 3080 µM)	9	72	0.7		
17.8	16.1	CCNC(=S)NNC(=O)COc1ccc2c(-c3ccccc3)cc(=O)oc2c1	3.1 (≈ 7.8 µM)	258 (≈ 649 µM)	32.2 (≈ 81.1 µM)	86 (≈ 216 µM)	83	8	3	1.9	6.78
		CCN(CC)CCSc1nnc(COc2ccc3c(-c4ccccc4)cc(=O)oc3c2)o1	81.6 (≈ 181 µM)	245 (≈ 543 µM)	3.18 (≈ 7.04 µM)	7.65 (≈ 16.9 µM)	3	77	32		
		CCNc1nnc(COc2ccc3c(-c4ccccc4)cc(=O)oc3c2)s1	64.5 (≈ 170 µM)	129 (≈ 340 µM)	18.4 (≈ 48.5 µM)	25.8 (≈ 68 µM)	2	7	5		
		O=C(COc1ccc2c(-c3ccccc3)cc(=O)oc2c1)N/N=C1/C(=O)Nc2ccc(Cl)cc21	784 (≈ 1660 µM)	549 (≈ 1160 µM)	1100 (≈ 2320 µM)	5490 (≈ 11600 µM)	0.7	0.5	0.1		
		O=c1cc(-c2ccccc2)c2ccc(OCc3nnc(SCCN4CCOCC4)o3)cc2o1	9.9 (≈ 21.3 µM)	249 (≈ 535 µM)	9.9 (≈ 21.3 µM)	622 (≈ 1340 µM)	25	25	0.4		
5.94	4.13	C/C(=N\NC(=O)COc1ccc2c(-c3ccccc3)cc(=O)oc2c1)c1ccc(Cl)cc1	30.5 (≈ 68.2 µM)	978 (≈ 2190 µM)	44.4 (≈ 99.4 µM)	10.7 (≈ 23.9 µM)	32	22	91	0.104	5.51
		Nc1nc2c(ncn2COCCO)c(=O)[nH]1 [ACYCLOVIR]	35.6 (≈ 158 µM)	> 1000	33.5 (≈ 149 µM)	30.6 (≈ 136 µM)	80	85	93		
